Data set [1] has as its target T1, Gonadotropin-releasing hormone receptor (Homo sapiens, UniProt P30968).
T1 sequence (P30968 whole entry): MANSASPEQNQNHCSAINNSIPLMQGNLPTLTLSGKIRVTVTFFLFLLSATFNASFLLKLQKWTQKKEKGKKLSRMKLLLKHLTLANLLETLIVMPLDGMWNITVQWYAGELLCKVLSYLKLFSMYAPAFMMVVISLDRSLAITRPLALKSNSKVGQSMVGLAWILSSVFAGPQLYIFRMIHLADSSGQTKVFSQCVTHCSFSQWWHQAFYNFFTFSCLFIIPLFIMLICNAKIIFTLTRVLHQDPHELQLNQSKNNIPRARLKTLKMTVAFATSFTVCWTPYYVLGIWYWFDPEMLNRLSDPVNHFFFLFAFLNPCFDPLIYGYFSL
Kind of data set: Binding affinity towards human gonadotropin-releasing hormone receptor. In outline: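 Cloned human GnRH receptor stably expressed in HEK293 cells, binding measured in a 96-well filtration format. Results expressed as Ki. Key compounds were run in 3–8 independent experiments.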

Data set [2] concerns the target T2, Gonadotropin-releasing hormone receptor (Rattus norvegicus, UniProt P30969).
T2 sequence (P30969 whole entry): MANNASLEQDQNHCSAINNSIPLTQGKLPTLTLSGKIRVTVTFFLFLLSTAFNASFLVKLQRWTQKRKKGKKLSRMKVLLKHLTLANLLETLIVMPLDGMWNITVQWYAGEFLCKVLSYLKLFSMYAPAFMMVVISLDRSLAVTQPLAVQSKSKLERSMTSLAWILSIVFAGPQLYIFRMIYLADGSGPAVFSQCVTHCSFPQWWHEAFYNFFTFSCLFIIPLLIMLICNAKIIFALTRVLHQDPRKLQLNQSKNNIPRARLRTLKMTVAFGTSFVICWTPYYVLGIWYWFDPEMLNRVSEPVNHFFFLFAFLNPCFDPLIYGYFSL
Put plainly: Binding affinity towards rat Gonadotropin-releasing hormone receptor.

A short description of data set [3]: pKa value was determined. Type of data set: physicochemical.
Data set [4] in a line: Partition coefficient (logP). Type of data set: physicochemical. Particulars: octanol/water.

The structures appear in SMILES notation.

As for `CN(CCc1ccccc1)Cc1c(-c2ccc([N+](=O)[O-])cc2)sc2c1c(=O)n(-c1ccccc1)c(=O)n2Cc1c(F)cccc1F`, in data set [1], the Ki (usually the dissociation constant of the complex between target and ligand, obtained from inhibition or displacement) worked out at 170 nM.

`Cc1cc(-c2c(OCC[C@@H]3CCN3)c3cc(C(=O)Nc4ccncn4)c(Cl)cc3[nH]c2=O)cc(C)c1C`: in data set [2], the IC50 (as a rule, the point on the concentration scale where inhibition reaches its midpoint) was 4 nM.

Turning to `CN(Cc1ccccc1)Cc1c(-c2ccc(NC(=O)C(F)(F)F)cc2)sc2c1c(=O)n(-c1ccccc1)c(=O)n2Cc1c(F)cccc1F`, the Ki in data set [1] turned out to be 16 nM. That is a double-digit nanomolar value.

Regarding `CN(C)Cc1c(-c2ccc([N+](=O)[O-])cc2)sc2c1c(=O)n(-c1ccccc1)c(=O)n2Cc1c(F)cccc1F`, affinity in data set [1] was put at a Ki of 640 nM. This Ki is about 40-fold higher than that of the compound before.

In data set [1], `CN(Cc1ccccc1)Cc1c(-c2ccc([N+](=O)[O-])cc2)sc2c1c(=O)n(-c1ccccc1)c(=O)n2Cc1c(F)cccc1F` returned a Ki of 180 nM. Compared with the last compound, the Ki is about 3.6-fold lower.

Take `CC(C)C(=O)Nc1ccc(-c2sc3c(c2CN(C)Cc2ccccc2)c(=O)n(-c2ccccc2)c(=O)n3Cc2c(F)cccc2F)cc1`: the affinity in data set [1] corresponds to a Ki of 2.9 nM.

In data set [1], `CC(C)Nc1ccc(-c2sc3c(c2CN(C)Cc2ccccc2)c(=O)n(-c2ccccc2)c(=O)n3Cc2c(F)cccc2F)cc1` gave a Ki of 88 nM.

Consider `CN(Cc1ccccc1)Cc1c(-c2ccc(N(C)C)cc2)sc2c1c(=O)n(-c1ccccc1)c(=O)n2Cc1c(F)cccc1F`, for which the Ki in data set [1] came to 61 nM.

On to `CN(Cc1ccccn1)Cc1c(-c2ccc([N+](=O)[O-])cc2)sc2c1c(=O)n(-c1ccccc1)c(=O)n2Cc1c(F)cccc1F`, for which the Ki in data set [1] worked out at 9 nM. Against the preceding compound, the Ki is about 6.8-fold lower.

`CN(Cc1ccccc1)Cc1c(-c2ccc(N)cc2)sc2c1c(=O)n(-c1ccccc1)c(=O)n2Cc1c(F)cccc1F`: in data set [1], the Ki was determined as 36 nM.

`O=c1c2c(CN3CCNCC3)c(-c3ccc([N+](=O)[O-])cc3)sc2n(Cc2c(F)cccc2F)c(=O)n1-c1ccccc1` had a Ki in data set [1] of 460 nM. Compared with the last compound, the Ki is about 13-fold higher.

With `CC(=O)Nc1ccc(-c2sc3c(c2CN(C)Cc2ccccc2)c(=O)n(-c2ccccc2)c(=O)n3Cc2c(F)cccc2F)cc1`, the affinity in data set [1] corresponds to a Ki of 4.1 nM. This Ki is about 110-fold lower than that of the compound before.

Compound `CCNc1ccc(-c2sc3c(c2CN(C)Cc2ccccc2)c(=O)n(-c2ccccc2)c(=O)n3Cc2c(F)cccc2F)cc1` returned a Ki in data set [1] of 11 nM.

Compound `CN(Cc1ccccc1)Cc1c(-c2ccc(NC(=O)CN)cc2)sc2c1c(=O)n(-c1ccccc1)c(=O)n2Cc1c(F)cccc1F` returned a Ki in data set [1] of 150 nM.

The compound `CN(Cc1ccccc1)Cc1c(-c2ccc(NC(=O)CCCN)cc2)sc2c1c(=O)n(-c1ccccc1)c(=O)n2Cc1c(F)cccc1F` returned an inhibition constant Ki in data set [1] of 300 nM.

In data set [1], `CC(C)CNc1ccc(-c2sc3c(c2CN(C)Cc2ccccc2)c(=O)n(-c2ccccc2)c(=O)n3Cc2c(F)cccc2F)cc1` displayed a Ki of 17 nM.

`C[C@H](N)C(=O)Nc1ccc(-c2sc3c(c2CN(C)Cc2ccccc2)c(=O)n(-c2ccccc2)c(=O)n3Cc2c(F)cccc2F)cc1` returned a Ki in data set [1] of 43 nM.

`CCN(CC)CCN(C)Cc1c(-c2ccc([N+](=O)[O-])cc2)sc2c1c(=O)n(-c1ccccc1)c(=O)n2Cc1c(F)cccc1F` came in with a Ki in data set [1] of 76 nM.

`CCCCN(C)Cc1c(-c2ccc([N+](=O)[O-])cc2)sc2c1c(=O)n(-c1ccccc1)c(=O)n2Cc1c(F)cccc1F`: in data set [1], the Ki came to 270 nM.

Regarding `CN(CCc1ccccn1)Cc1c(-c2ccc([N+](=O)[O-])cc2)sc2c1c(=O)n(-c1ccccc1)c(=O)n2Cc1c(F)cccc1F`, in data set [1], the Ki is 0.6 nM. Compared with the last compound, the Ki is about 450-fold lower.

In data set [1], `COCCN(C)Cc1c(-c2ccc([N+](=O)[O-])cc2)sc2c1c(=O)n(-c1ccccc1)c(=O)n2Cc1c(F)cccc1F` yielded a Ki of 170 nM.

With `CN(Cc1ccccc1)Cc1c(-c2ccc(NC(=O)CCN)cc2)sc2c1c(=O)n(-c1ccccc1)c(=O)n2Cc1c(F)cccc1F`, the Ki in data set [1] was found to be 360 nM.

`CC(C)CC(N)C(=O)Nc1ccc(-c2sc3c(c2CN(C)Cc2ccccc2)c(=O)n(-c2ccccc2)c(=O)n3Cc2c(F)cccc2F)cc1` (single isomer, unassigned) gave a Ki in data set [1] of 58 nM.

For `CONC(=O)Nc1ccc(-c2sc3c(c2CN(C)Cc2ccccc2)c(=O)n(-c2ccccc2)c(=O)n3Cc2c(F)cccc2F)cc1` [SUFUGOLIX], the pKa – broadly, the pH at which an ionisable group is half protonated – in data set [3] worked out at 5. Further, the logP (usually a log measure of how a compound divides between an organic and an aqueous phase) in data set [4] was 6.5.

(Values after ChEMBL document CHEMBL1136304, “Synthesis and structure-activity relationships of thieno[2,3-d]pyrimidine-2,4-dione derivatives as potent GnRH receptor antagonists” (Bioorg Med Chem Lett, 2003).)
